From ChEMBL document CHEMBL1121655, “Methylangelicins: new potential agents for the photochemotherapy of psoriasis. Structure-activity study on the dark and photochemical interactions with DNA” (J Med Chem, 1981)
Values after ≈ are worked out from the molar mass of the structure shown.

Tests used:
[1] = Water solubility (solubility in mol/L); assay type: ADME; details: read-out: S
Ehrlich [2] = test: Compound was evaluated for the inhibition of DNA synthesis in Ehrlich Ascites tumor cells by irradiation (365 nm) at 1.9 x 10 e-5M; assay type: functional
How it was run: (§1)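 Ehrlich ascites cells, 2×10^7 cells/mL in Hank's solution, on ice with 1.9×10^-5 M compound, irradiated by HPW 125 lamp at 20 cm (2.02×10^16 quanta/s). Then 2×10^6 cells pulsed 15 min at 37 °C with 1 μCi [3H]thymidine (DNA) or [3H]uridine (RNA). TCA-insoluble counts as % of untreated. Each dose at least in duplicate. D50 = UV dose giving 50% inhibition.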

Ehrlich [3] = test: Compound was evaluated for the inhibition of RNA synthesis in Ehrlich Ascites tumor cells by irradiation (365 nm) at 1.9 x 10 e-5M; assay type: functional; how it was run: as §1
Nucleic Acid [4] = test: (§2) Compound was evaluated for association constant in the calf thymus DNA; assay type: functional; details: Bos taurus
How it was run: (§3)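 Equilibrium dialysis at 25 ± 0.05 °C in the dark, 12 h with shaking, across a cellophane membrane. Tritiated angelicin at slightly below its water solubility in 0.02 M NaCl with 1 mM EDTA, against DNA at 3×10^-3 to 3×10^-4 M. Both phases counted by scintillation to give r and c. K and n fitted iteratively to the McGhee–von Hippel equation.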

Nucleic Acid [5] = test: Compound was evaluated for rate constant in the calf thymus DNA; assay type: functional; details: Bos taurus
How it was run: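 DNA at 2.3×10^-3 M in 2×10^-3 M NaCl and 1×10^-3 M EDTA with 3×10^-5 M labeled furocoumarin. Irradiated at 365 nm, 1.07×10^16 quanta s^-1 mL^-1, for increasing times in a thermostatted bath. Complexed fraction at time 0 taken from dialysis at 2 mM NaCl with ligand:nucleotide 1:76.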

Nucleic Acid [6] = test: as §2; assay type: nucleic-acid assay; details: Bos taurus; how it was run: as §3

Compound	solubility [1]	D50 (Ehrlich [2])	D50 (Ehrlich [3])	K (Nucleic Acid [4])	Rate constant (Nucleic Acid [5])	K (Nucleic Acid [6])
O=c1ccc2ccc3occc3c2o1 [ANGELICIN]	20 µg/mL (≈ 107 µM)	2.5e+19 quanta	2.33e+19 quanta	560	0.011 min⁻¹	
O=c1ccc2cc3ccoc3cc2o1 [PSORALEN]		9.1e+18 quanta	1.4e+19 quanta			
Cc1cc2c(ccc3ccc(=O)oc32)o1	12 µg/mL (≈ 59.9 µM)	1.66e+19 quanta	1.74e+19 quanta	1200	0.021 min⁻¹	
Cc1cc2c(cc(C)c3ccc(=O)oc32)o1	3 µg/mL (≈ 14 µM)	1.38e+19 quanta	6.6e+18 quanta	1750	0.027 min⁻¹	
Cc1cc2occc2c2oc(=O)ccc12	4.5 µg/mL (≈ 22.5 µM)	9.1e+18 quanta	8.3e+18 quanta	1560	0.034 min⁻¹	
Cc1cc2c(ccc3c(C)cc(=O)oc32)o1		1.09e+19 quanta	1.35e+19 quanta			1450
Cc1cc(=O)oc2c1ccc1occc12	4 µg/mL (≈ 20 µM)	2.4e+19 quanta	1.81e+19 quanta	1400	0.016 min⁻¹	
